Measured values taken from ChEMBL document CHEMBL1143019, “Hybrid molecules of estrone: new compounds with potential antibacterial, antifungal, and antiproliferative activities” (2007).

What was measured:
Aspergillus fumigatus [1] = test: Antifungal activity against Aspergillus fumigatus 231 after 24 hrs; type: functional
In short: (§1)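 Modified NCCLS M27-A broth microdilution with clinical isolates subcultured on Sabouraud dextrose agar. Suspensions diluted 1:50 in RPMI 1640 to give a final inoculum of 0.5–2.5×10³ CFU/mL for yeasts or 0.5–5×10⁴ CFU/mL for molds. The RPMI had L-glutamine, no bicarbonate, and 0.165 M MOPS to pH 7.0. Twofold dilutions from 250 to 0.49. Plates held at 35 °C, humid, without agitation. MIC is the lowest concentration giving ≥80% inhibition versus drug-free control, read at 24 and 48 h.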

[2] = test system: Mycobacterium tuberculosis; test: Antimicrobial activity against Mycobacterium tuberculosis My 331/88 after 14 days; type: functional; details: 336 h
[3] = test system: Mycobacterium tuberculosis; test: Antimicrobial activity against Mycobacterium tuberculosis My 331/88 after 21 days; type: functional; details: 504 h
Candida albicans [4] = test: Antifungal activity against Candida albicans ATCC 44859 after 24 hrs; type: functional; details: ATCC 44859, 24 h; in short: as §1
Mycobacterium kansasii [5] = test: Antimicrobial activity against Mycobacterium kansasii My 235/80 after 7 days; type: functional; details: 168 h
In short: (§2)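 Run in Šula semisynthetic liquid medium containing bovine serum. Compounds added as DMSO solutions at final concentrations of […]. Each strain was also inoculated onto Löwenstein–Jensen medium to control inoculum sterility and growth.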

Micrococcus luteus = test: Antibacterial activity against Micrococcus luteus ATCC 10240 after 24 hrs by microbroth dilution method; type: functional; details: ATCC 10240, 24 h
In short: (§3)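 Microbroth dilution per NCCLS guidelines. Bacteria grown overnight at 37 °C in Mueller–Hinton broth. Compound solution serially diluted twofold in MHB, then wells inoculated to a final 5×10⁵ CFU/mL. Incubated 24 h at 37 °C. MIC (µg/mL) read on an automatic plate reader as the lowest dilution allowing no visible growth.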

Aspergillus fumigatus [6] = test: Antifungal activity against Aspergillus fumigatus 231 after 48 hrs; type: functional; in short: as §1
Nakaseomyces glabratus [7] = test: Antifungal activity against Candida glabrata 20/I after 48 hrs; type: functional; in short: as §1
Pichia kudriavzevii [8] = test: Antifungal activity against Candida krusei E28 after 24 hrs; type: functional; in short: as §1
HeLa = test: Cytotoxicity against human HeLa cells after 72 hrs; type: functional; details: for CC50: Homo sapiens, HeLa, 72 h
In short: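 About 10,000 cells per well in RPMI 1640 were preincubated 48 h without compound. The 10 test concentrations were then applied onto the monolayers and incubated 72 h at 37 °C in humidified 5% CO₂. Monolayers fixed with glutaraldehyde, stained with 0.05% methylene blue, and eluted with 0.33 N HCl; optical density measured at 630 nm.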

Enterococcus faecalis = test: Antibacterial activity against Enterococcus faecalis 1528 after 24 hrs by micro-broth dilution method; type: functional; in short: as §3
Trichosporon beigelii [9] = test: Antifungal activity against Trichosporon beigelii 1188 after 24 hrs; type: functional; in short: as §1
Mycolicibacterium aurum = test: Antimicrobial activity against Mycobacterium aurum SB 66 after 24 hrs by micro-broth dilution method; type: functional; in short: as §3
[10] = test system: Mycolicibacterium fortuitum; test: Antimicrobial activity against Mycobacterium fortuitum Borstel after 24 hrs by microbroth dilution method; type: functional; in short: as §3
Candida tropicalis [11] = test: Antifungal activity against Candida tropicalis 156 after 24 hrs; type: functional; in short: as §1
Candida albicans [12] = test: Antifungal activity against Candida albicans ATCC 44859 after 48 hrs; type: functional; details: ATCC 44859, 48 h; in short: as §1
Mycobacterium kansasii [13] = test: Antimicrobial activity against Mycobacterium kansasii My 6509/96 after 7 days; type: functional; details: 168 h; in short: as §2
Lichtheimia corymbifera [14] = test: Antifungal activity against Absidia corymbifera 272 after 48 hrs; type: functional; in short: as §1
Staphylococcus aureus [15] = test: Antibacterial activity against methicillin-resistant Staphylococcus aureus 994/93 after 24 hrs by micro-broth dilution method; type: functional
In short: (§4)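 Broth microdilution per NCCLS in Mueller–Hinton broth. Overnight cultures grown at 37 °C. Compound serially diluted twofold, then wells inoculated to a final 5×10⁵ CFU/mL. Plates held at 37 °C for 24 h. MIC (µg/mL) read on an automatic plate reader as the lowest dilution with no visible growth.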

L929 = test: Antiproliferative activity against mouse L929 cells after 72 hrs; type: functional; details: L929, 72 h
In short: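 About 10,000 adherent cells per well in RPMI 1640 with 10% heat-inactivated FBS and penicillin/streptomycin, without HEPES. Exposed to 10 concentrations for 72 h at 37 °C in humidified 5% CO₂. Monolayers fixed with glutaraldehyde, stained 15 min with 0.05% methylene blue, and eluted with 0.33 N HCl; OD read at 630 nm. GI50 derived from dose–response curves relative to control.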

Trichophyton benhamiae [16] = test: Antifungal activity against Trichophyton mentagrophytes 445 after 120 hrs; type: functional, Arthroderma benhamiae
In short: (§5)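 Same modified M27-A microdilution with the mold inoculum of 0.5–5×10⁴ CFU/mL. Medium was RPMI 1640 with L-glutamine, no bicarbonate, and 0.165 M MOPS at pH 7.0. Twofold dilutions from 250 to 0.49. Incubated at 35 °C in a humid atmosphere.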

Lichtheimia corymbifera [17] = test: Antifungal activity against Absidia corymbifera 272 after 24 hrs; type: functional; in short: as §1
Mycolicibacterium vaccae = test: Antimicrobial activity against Mycobacterium vaccae 10670 after 24 hrs by micro-broth dilution method; type: functional; in short: as §3
Mycobacterium avium [18] = test: Antimicrobial activity against Mycobacterium avium My 330/88 after 21 days; type: functional; details: 504 h
Mycobacterium kansasii [19] = test: Antimicrobial activity against Mycobacterium kansasii My 235/80 after 14 days; type: functional; details: 336 h; in short: as §2
Mycobacterium kansasii [20] = test: Antimicrobial activity against Mycobacterium kansasii My 235/80 after 21 days; type: functional; details: 504 h; in short: as §2
Mycobacterium avium [21] = test: Antimicrobial activity against Mycobacterium avium My 330/88 after 14 days; type: functional; details: 336 h
Trichophyton benhamiae [22] = test: Antifungal activity against Trichophyton mentagrophytes 445 after 72 hrs; type: functional, Arthroderma benhamiae; in short: as §5
Nakaseomyces glabratus [23] = test: Antifungal activity against Candida glabrata 20/I after 24 hrs; type: functional; in short: as §1
Candida tropicalis [24] = test: Antifungal activity against Candida tropicalis 156 after 48 hrs; type: functional; in short: as §1
Staphylococcus aureus [25] = test: Antibacterial activity against Staphylococcus aureus SG 511 after 24 hrs by micro-broth dilution method; type: functional; details: SG 511, 24 h; in short: as §3
[26] = test system: Mycolicibacterium smegmatis; test: Antimicrobial activity against Mycobacterium smegmatis SG 987 after 24 hrs by micro-broth dilution method; type: functional; in short: as §3
Pichia kudriavzevii [27] = test: Antifungal activity against Candida krusei E28 after 48 hrs; type: functional; in short: as §1
K562 = test: Antiproliferative activity against human K562 cells after 72 hrs; type: functional; details: K562, 72 h
In short: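 About 10,000 suspension cells per well in RPMI 1640 with 10% heat-inactivated FBS and penicillin/streptomycin, without HEPES. Exposed to 10 concentrations for 72 h at 37 °C in humidified 5% CO₂. Wells diluted 1:50 in CASYTON and counted electronically, each result the mean of three successive counts. GI50 is where the concentration–response curve crosses 50% of control cell count.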

Trichosporon beigelii [28] = test: Antifungal activity against Trichosporon beigelii 1188 after 48 hrs; type: functional; in short: as §1
Mycobacterium kansasii [29] = test: Antimicrobial activity against Mycobacterium kansasii My 6509/96 after 14 days; type: functional; details: 336 h; in short: as §2
Staphylococcus aureus [30] = test: Antibacterial activity against methicillin-resistant Staphylococcus aureus 134/94 after 24 hrs by microbroth dilution method; type: functional; in short: as §4
Mycobacterium kansasii [31] = test: Antimicrobial activity against Mycobacterium kansasii My 6509/96 after 21 days; type: functional; details: 504 h; in short: as §2

SMILES | MIC [2] | MIC [3] | MIC (Mycobacterium kansasii [5]) | MIC (Micrococcus luteus) | MIC (Nakaseomyces glabratus [7]) | CC10 (HeLa) | CC50 (HeLa) | MIC (Enterococcus faecalis) | MIC (Mycolicibacterium aurum) | MIC [10] | MIC (Candida albicans [12]) | MIC (Mycobacterium kansasii [13]) | MIC (Lichtheimia corymbifera [14]) | MIC (Staphylococcus aureus [15]) | GI50 (L929) | MIC (Trichophyton benhamiae [16]) | MIC (Mycolicibacterium vaccae) | MIC (Mycobacterium avium [18]) | MIC (Mycobacterium kansasii [19]) | MIC (Mycobacterium kansasii [20]) | also measured
C[C@]12CC[C@@H]3c4ccc(OCCCCCCC[n+]5ccc(SCc6ccc(Cl)cc6)cc5)cc4CC[C@H]3[C@@H]1CCC2=O.[Br-] | 16 µM | 16 µM | 16 µM | 0.8 µg/mL | 15.6 µM | 1.9 µg/mL | 4.1 µg/mL | 3.12 µg/mL | 3.12 µg/mL | 6.25 µg/mL | 7.8 µM | 16 µM | 62.5 µM | 3.12 µg/mL | 2.8 µg/mL | 15.6 µM | 1.56 µg/mL | 8 µM | 16 µM | 16 µM | MIC (Aspergillus fumigatus [1]): 15.6 µM; MIC (Candida albicans [4]): 7.8 µM; MIC (Aspergillus fumigatus [6]): 31 µM; MIC (Pichia kudriavzevii [8]): 7.8 µM; MIC (Trichosporon beigelii [9]): 7.8 µM; MIC (Candida tropicalis [11]): 15.6 µM; MIC (Lichtheimia corymbifera [17]): 62.5 µM; MIC (Mycobacterium avium [21]): 8 µM; MIC (Trichophyton benhamiae [22]): 7.8 µM; MIC (Nakaseomyces glabratus [23]): 15.6 µM; MIC (Candida tropicalis [24]): 15.6 µM; MIC (Staphylococcus aureus [25]): 3.12 µg/mL; MIC [26]: 6.25 µg/mL; MIC (Pichia kudriavzevii [27]): 15.6 µM; GI50 (K562): 1 µg/mL; MIC (Trichosporon beigelii [28]): 7.8 µM; MIC (Mycobacterium kansasii [29]): 16 µM; MIC (Staphylococcus aureus [30]): 3.12 µg/mL
Cc1ccc(CSc2cc[n+](CCCCCCCOc3ccc4c(c3)CC[C@@H]3[C@@H]4CC[C@]4(C)C(=O)CC[C@@H]34)cc2)cc1.[Br-] | 4 µM | 8 µM | 16 µM | 0.8 µg/mL | 7.8 µM | 1 µg/mL | 1.9 µg/mL | 3.12 µg/mL | 3.12 µg/mL | 6.25 µg/mL | 3.9 µM | 16 µM | 15.6 µM | 3.12 µg/mL | 3.5 µg/mL | 7.8 µM | 1.56 µg/mL | 8 µM | 16 µM | 16 µM | MIC (Mycobacterium avium [21]): 8 µM; MIC (Staphylococcus aureus [25]): 1.56 µg/mL; MIC [26]: 6.25 µg/mL; MIC (Pichia kudriavzevii [27]): 7.8 µM; GI50 (K562): 13.1 µg/mL; MIC (Mycobacterium kansasii [31]): 16 µM; MIC (Trichosporon beigelii [28]): 7.8 µM; MIC (Mycobacterium kansasii [29]): 16 µM; MIC (Staphylococcus aureus [30]): 3.12 µg/mL
